# Key:
# [1] = molecular target: T1, Human immunodeficiency virus type 1 integrase (Human immunodeficiency virus 1, UniProt Q7ZJM1); experiment: Apparent binding affinity to Trx-His-tagged HIV integrase; details: read-out: Kd(app)
# Method in brief: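 Apparent dissociation constant from the same displacement assay, run instead with a thioredoxin-tagged His6 integrase construct.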
# [2] = test system: Human immunodeficiency virus 1; experiment: Antiviral activity against HIV1 NL4.3 harboring integrase T124/T125 mutant; assay type: functional, organism-based; details: Human immunodeficiency virus 1, NL4.3
# Method in brief: (§1)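 Cell-based antiviral assay giving EC50 (nM) against wild-type NL4.3 (IN T124/T125) or recombinant NL4.3 engineered to carry the naturally polymorphic integrase residues at positions 124 and 125.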
# [3] = test system: Human immunodeficiency virus 1; experiment: Antiviral activity against HIV1 NL4.3 harboring integrase N124/T125 mutant; assay type: functional, organism-based; details: Human immunodeficiency virus 1, NL4.3; method in brief: as §1
# [4] = Half life in human liver microsomes; assay type: ADME
# [5] = species on record: Rattus norvegicus; experiment: Clearance in rat; assay type: ADME, organism-based; details: in vivo
# [6] = Half life in bile duct cannulated rat; assay type: ADME, organism-based; details: in vivo
# [7] = test system: Human immunodeficiency virus 1; experiment: Antiviral activity against HIV-1 NL4.3-HxB2 virus harboring integrase T124/T125 mutant relative to control in presence of 50% human serum; assay type: functional
# [8] = test system: Human immunodeficiency virus 1; experiment: Antiviral activity against HIV1 NL4.3 harboring integrase T124/T125 mutant relative to control in presence of 50% human serum; assay type: functional
# Method in brief: (§2)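 Serum shift for the same NL4.3 IN-variant viruses, from EC50 values measured with and without 50% human serum.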
# [9] = test system: Human immunodeficiency virus 1; experiment: Antiviral activity against HIV1 NL4.3 harboring integrase A124/T125 mutant relative to control in presence of 50% human serum; assay type: functional; method in brief: as §2
# [10] = test system: Human immunodeficiency virus 1; experiment: Antiviral activity against HIV1 NL4.3 harboring integrase A124/A125 mutant relative to control in presence of 50% human serum; assay type: functional; method in brief: as §2
# [11] = test system: Human immunodeficiency virus 1; experiment: Antiviral activity against HIV1 NL4.3 harboring integrase N124/T125 mutant relative to control in presence of 50% human serum; assay type: functional; method in brief: as §2
# [12] = test system: Human immunodeficiency virus 1; experiment: Antiviral activity against HIV1 NL4.3 harboring integrase N124/A125 mutant relative to control in presence of 50% human serum; assay type: functional; method in brief: as §2
# [13] = Half life in rat liver microsomes; assay type: ADME
# [14] = test system: Human immunodeficiency virus 1; experiment: Antiviral activity against HIV-1 NL4.3-HxB2 virus harboring integrase T124/T125 mutant; assay type: functional, organism-based; details: Human immunodeficiency virus 1, NL4.3-HxB2; pooled result: one value given for 4 cell lines, strains, targets or settings
# [15] = molecular target: Cytochrome P450 2D6 (Homo sapiens, UniProt P10635); experiment: Inhibition of CYP2D6 (unknown origin); assay type: ADME
# Sequence of Cytochrome P450 2D6 (P10635 whole entry): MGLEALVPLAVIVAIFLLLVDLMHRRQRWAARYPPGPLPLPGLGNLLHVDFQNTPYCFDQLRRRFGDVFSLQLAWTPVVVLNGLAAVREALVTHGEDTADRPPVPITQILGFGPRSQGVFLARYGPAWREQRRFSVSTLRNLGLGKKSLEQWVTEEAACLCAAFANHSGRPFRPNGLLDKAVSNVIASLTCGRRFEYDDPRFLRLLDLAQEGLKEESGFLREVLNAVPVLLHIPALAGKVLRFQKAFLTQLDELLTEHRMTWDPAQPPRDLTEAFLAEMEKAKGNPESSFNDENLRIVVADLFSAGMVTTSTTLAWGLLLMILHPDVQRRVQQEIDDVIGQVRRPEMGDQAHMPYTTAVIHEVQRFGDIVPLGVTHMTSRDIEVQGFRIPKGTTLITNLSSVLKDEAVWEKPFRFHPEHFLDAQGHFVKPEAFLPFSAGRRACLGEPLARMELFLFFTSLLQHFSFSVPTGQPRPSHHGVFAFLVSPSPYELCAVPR
# [16] = Solubility of the compound at pH 6.8; assay type: physicochemical; details: buffer
# [17] = Drug excretion in bile duct cannulated rat bile after 3 hrs; assay type: ADME; details: read-out: Drug excretion
# Method in brief: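 Rats with cannulated bile ducts were dosed, and the fraction of compound excreted into bile was measured at the 3 h time point.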
# [18] = molecular target: T1, Human immunodeficiency virus type 1 integrase; experiment: Apparent binding affinity to His-tagged HIV integrase; details: read-out: Kd(app)
# [19] = molecular target: Human immunodeficiency virus type 1 integrase (Human immunodeficiency virus 1) (UniProt Q7ZJM1); experiment: Ratio of app-Kd for Trx-His-tagged HIV integrase to His-tagged HIV integrase
# Sequence of Human immunodeficiency virus type 1 integrase (Human immunodeficiency virus 1) (Q7ZJM1 as listed by the source): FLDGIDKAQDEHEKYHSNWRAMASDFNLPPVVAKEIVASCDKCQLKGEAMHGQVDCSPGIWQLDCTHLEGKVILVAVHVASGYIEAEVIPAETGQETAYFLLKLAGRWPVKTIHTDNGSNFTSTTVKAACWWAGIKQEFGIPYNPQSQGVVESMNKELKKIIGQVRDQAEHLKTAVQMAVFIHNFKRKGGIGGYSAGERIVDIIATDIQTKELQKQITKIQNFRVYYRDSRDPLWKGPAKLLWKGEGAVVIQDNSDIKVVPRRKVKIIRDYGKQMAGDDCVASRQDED
# [20] = test system: Human immunodeficiency virus 1; experiment: Antiviral activity against HIV1 NL4.3 harboring integrase T124/A125 mutant; assay type: functional, organism-based; details: Human immunodeficiency virus 1, NL4.3; method in brief: as §1
# [21] = Half life in rat; assay type: ADME, organism-based; details: in vivo
# [22] = molecular target: Cytochrome P450 3A4 (Homo sapiens, UniProt P08684); experiment: Inhibition of CYP3A4 (unknown origin); assay type: ADME
# Sequence of Cytochrome P450 3A4 (P08684 whole entry): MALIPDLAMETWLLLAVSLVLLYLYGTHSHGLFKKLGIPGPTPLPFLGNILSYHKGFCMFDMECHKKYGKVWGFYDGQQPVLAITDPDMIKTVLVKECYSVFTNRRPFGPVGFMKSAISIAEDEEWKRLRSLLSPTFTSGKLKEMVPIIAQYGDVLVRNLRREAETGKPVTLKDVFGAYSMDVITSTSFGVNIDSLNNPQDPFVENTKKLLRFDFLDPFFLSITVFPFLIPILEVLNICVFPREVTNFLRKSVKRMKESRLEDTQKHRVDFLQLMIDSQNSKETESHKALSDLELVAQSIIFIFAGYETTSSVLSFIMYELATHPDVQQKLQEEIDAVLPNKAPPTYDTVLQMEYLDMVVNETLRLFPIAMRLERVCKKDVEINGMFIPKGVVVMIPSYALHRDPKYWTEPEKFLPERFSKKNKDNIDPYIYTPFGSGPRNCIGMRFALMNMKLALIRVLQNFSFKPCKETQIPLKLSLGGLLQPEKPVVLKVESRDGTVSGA
# [23] = Apparent permeability in human Caco2 cells; assay type: ADME, cell-based; details: Caco-2
# [24] = Lipophilicity, log D of the compound at pH 7.4; assay type: physicochemical; details: buffer
# T1 sequence (Q7ZJM1 whole entry): as the sequence (Q7ZJM1 as listed by the source) above
SMILES,Kd [1] [nM],EC50 [2] [nM],EC50 [3] [nM],half-life [4] [h],half-life [13] [h],further results
Cc1noc(C)c1-c1ccc(-c2nc(C)c([C@H](OC(C)(C)C)C(=O)O)c(-c3ccc4c(c3)CCCO4)c2C)c(F)c1,35,7.3,830,1,–,–
Cc1nc2ccccc2c(-c2ccc3c4c(ccnc24)CCO3)c1[C@H](OC(C)(C)C)C(=O)O [BI-224436],–,–,–,–,> 5,CL [5]: 0.7%; half-life [6]: 1.6 h; fold change (FC) [7]: 2.1; fold change (FC) [8]: 2.1; fold change (FC) [9]: 2.1; fold change (FC) [10]: 2.1; fold change (FC) [11]: 2.1; fold change (FC) [12]: 2.1; EC50 [14]: 11 nM; IC50 [15]: > 30000 nM; solubility [16]: > 850 µg/mL; dose excreted at 3 h [17]: 60%
Cc1ccc(-c2nc(C)c([C@H](OC(C)(C)C)C(=O)O)c(-c3ccc(Cl)cc3)c2C)cc1C,40,14,2700,1.28,0.85,–
Cc1nc(-c2ccccc2)c(C)c(-c2ccc3c(c2)CCCO3)c1[C@H](OC(C)(C)C)C(=O)O,40,68,800,0.533,–,Kd [18]: 1000 nM; Ratio [19]: 25; EC50 [20]: 78 nM
Cc1noc(C)c1-c1ccc(-c2nc(C)c([C@H](OC(C)(C)C)C(=O)O)c(-c3ccc(Cl)cc3)c2C)cc1,50,7.7,810,3.83,2.67,CL [5]: 0.6%; half-life [21]: 8.9 h; half-life [6]: 5.4 h; fold change (FC) [7]: 9.9; fold change (FC) [8]: 9.9; fold change (FC) [9]: 9.9; fold change (FC) [10]: 9.9; fold change (FC) [11]: 9.9; fold change (FC) [12]: 9.9; EC50 [14]: 6.5 nM; IC50 [22]: 17000 nM; Papp [23]: 17 ×10⁻⁶ cm/s; IC50 [15]: > 30000 nM; logD [24]: 3.1; solubility [16]: 250 µg/mL; dose excreted at 3 h [17]: 22%
Cc1nc2c(c(-c3ccc4c(c3)CCCO4)c1[C@H](OC(C)(C)C)C(=O)O)CCCc1ccccc1-2,–,560,–,–,–,Kd [18]: 1100 nM
Cc1nc(-c2cccc(-c3cnn(C)c3)c2)c(C)c(-c2ccc3c(c2)CCCO3)c1[C@H](OC(C)(C)C)C(=O)O,59,24,920,–,–,–
"Cc1ccc(-c2nc(C)c([C@H](OC(C)(C)C)C(=O)O)c(-c3ccc4c(c3C)CCCO4)c2C)cc1C (single isomer, unassigned; atropisomer)",26,2.7,620,1.13,1.5,–
Cc1cccc(-c2nc(C)c([C@H](OC(C)(C)C)C(=O)O)c(-c3ccc4c(c3)CCCO4)c2C)c1,–,23,1100,–,–,–
Cc1nc2c(c(-c3ccc4c(c3)CCCO4)c1[C@H](OC(C)(C)C)C(=O)O)Cc1ccccc1-2,–,72,34,–,–,Kd [18]: 160 nM; EC50 [20]: 110 nM
Cc1ccc(-c2nc(C)c([C@H](OC(C)(C)C)C(=O)O)c(-c3ccc4c(c3)CCCO4)c2C)cc1C,27,11,1400,0.567,1.83,–
Cc1nc2ccccc2c(-c2ccc3c(c2)CCCO3)c1[C@H](OC(C)(C)C)C(=O)O,–,51,77,–,–,Kd [18]: 24 nM; EC50 [20]: 30 nM
"Cc1ccc(-c2nc(C)c([C@H](OC(C)(C)C)C(=O)O)c(-c3ccc4c(c3Cl)NCCO4)c2C)cc1C (single isomer, unassigned; atropisomer)",28,3.3,830,1.7,0.933,–
Cc1ccc(-c2nc(C)c([C@H](OC(C)(C)C)C(=O)O)c(-c3ccc4c(c3)CCCO4)c2C)cc1,31,18,1400,0.717,–,–
Cc1cc(-c2nc(C)c([C@H](OC(C)(C)C)C(=O)O)c(-c3ccc4c(c3)CCCO4)c2C)ccc1Cl,17,5.8,960,0.717,–,–
Cc1nc(-c2cccc(-c3ccnn3C)c2)c(C)c(-c2ccc3c(c2)CCCO3)c1[C@H](OC(C)(C)C)C(=O)O,52,10,1000,–,–,–
Cc1nc2c(ccc3ccccc32)c(-c2ccc3c(c2)CCCO3)c1[C@H](OC(C)(C)C)C(=O)O,–,62,–,–,–,Kd [18]: 180 nM; EC50 [20]: 63 nM
Cc1nc(-c2ccc(-c3ccncc3)cc2)c(C)c(-c2ccc3c(c2)CCCO3)c1[C@H](OC(C)(C)C)C(=O)O,24,23,150,–,–,–
Cc1noc(C)c1-c1ccc(-c2nc(C)c([C@H](OC(C)(C)C)C(=O)O)c(-c3ccc4c(c3)CCCO4)c2C)cc1,–,5.5,390,–,–,–

# — ChEMBL document CHEMBL3286143, “Minimizing the Contribution of Enterohepatic Recirculation to Clearance in Rat for the NCINI Class of Inhibitors of HIV” (ACS Med Chem Lett, 2014)
